# Assays:
# [1] = target: T1, Fatty-acid amide hydrolase 1 (Rattus norvegicus, UniProt P97612); experiment: Inhibition of rat FAAH preincubated for 60 mins
# T1 sequence (P97612 whole entry): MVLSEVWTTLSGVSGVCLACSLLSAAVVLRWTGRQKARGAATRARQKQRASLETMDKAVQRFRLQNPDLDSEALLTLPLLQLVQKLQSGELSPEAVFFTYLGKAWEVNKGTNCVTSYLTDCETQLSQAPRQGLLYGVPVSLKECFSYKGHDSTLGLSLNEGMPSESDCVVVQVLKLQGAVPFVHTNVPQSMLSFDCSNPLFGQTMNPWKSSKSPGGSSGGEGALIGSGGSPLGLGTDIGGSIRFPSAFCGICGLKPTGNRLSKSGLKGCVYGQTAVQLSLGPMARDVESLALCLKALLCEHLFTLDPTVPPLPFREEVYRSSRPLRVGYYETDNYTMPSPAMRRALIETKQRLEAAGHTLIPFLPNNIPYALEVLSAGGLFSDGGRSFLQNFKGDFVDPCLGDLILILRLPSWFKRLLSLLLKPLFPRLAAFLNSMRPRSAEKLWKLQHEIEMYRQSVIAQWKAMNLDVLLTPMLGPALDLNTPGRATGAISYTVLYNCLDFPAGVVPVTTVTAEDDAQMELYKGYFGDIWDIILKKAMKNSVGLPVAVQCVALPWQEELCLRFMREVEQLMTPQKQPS
# Salmonella typhimurium [2] = experiment: Genotoxicity in Salmonella typhimurium TAMix by Ames test in presence of S9 fractions; type: toxicity, organism-based, S9 Fraction; details: salmonella enterica subsp. enterica serovar typhimurium
# Summary of the method: (§1)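 Ames II liquid fluctuation microplate variant of the bacterial reverse mutation assay, run on the free heteroaryl amines released from the urea inhibitors. The TAMix strain mixture (TA7001–TA7006) detects base-pair substitutions and TA98 detects frameshift mutations. For metabolic activation, compounds were preincubated with rat liver S9 extract or run without it. Results were scored as positive or negative.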
# Salmonella typhimurium [3] = experiment: Genotoxicity in Salmonella typhimurium TA98 by Ames test in presence of S9 fractions; type: toxicity, organism-based, S9 Fraction; details: salmonella enterica subsp. enterica serovar typhimurium; summary of the method: as §1
# Salmonella typhimurium [4] = experiment: Genotoxicity in Salmonella typhimurium TAMix by Ames test in absence of S9 fractions; type: toxicity, organism-based; details: salmonella enterica subsp. enterica serovar typhimurium; summary of the method: as §1
# Salmonella typhimurium [5] = experiment: Genotoxicity in Salmonella typhimurium TA98 by Ames test in absence of S9 fractions; type: toxicity, organism-based; details: salmonella enterica subsp. enterica serovar typhimurium; summary of the method: as §1
# [6] = target: T2, Fatty-acid amide hydrolase 1 (Homo sapiens, UniProt O00519); experiment: Inhibition of human FAAH preincubated for 60 mins
# T2 sequence (O00519 whole entry): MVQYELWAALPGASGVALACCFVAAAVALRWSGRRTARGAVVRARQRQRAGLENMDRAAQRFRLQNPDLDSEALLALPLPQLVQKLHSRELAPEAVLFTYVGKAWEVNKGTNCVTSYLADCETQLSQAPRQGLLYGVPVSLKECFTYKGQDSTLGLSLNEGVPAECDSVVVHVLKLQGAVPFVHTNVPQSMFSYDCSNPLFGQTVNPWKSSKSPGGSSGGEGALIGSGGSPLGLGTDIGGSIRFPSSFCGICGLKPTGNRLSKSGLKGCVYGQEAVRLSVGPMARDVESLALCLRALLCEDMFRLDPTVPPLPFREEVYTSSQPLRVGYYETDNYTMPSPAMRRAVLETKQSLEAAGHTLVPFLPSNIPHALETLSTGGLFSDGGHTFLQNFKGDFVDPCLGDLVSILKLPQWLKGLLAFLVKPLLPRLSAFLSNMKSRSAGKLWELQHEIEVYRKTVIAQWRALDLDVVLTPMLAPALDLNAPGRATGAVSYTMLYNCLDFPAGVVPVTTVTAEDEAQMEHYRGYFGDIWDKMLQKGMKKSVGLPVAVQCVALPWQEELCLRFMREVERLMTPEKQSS
IC50 [1] [nM],IC50 [6] [nM],Structure (SMILES),Activity (Salmonella typhimurium [2]),Activity (Salmonella typhimurium [3]),Activity (Salmonella typhimurium [4]),Activity (Salmonella typhimurium [5])
6000,–,O=C(Nc1cccc2cn[nH]c12)N1CCN(Cc2cccc(Oc3ccc(Cl)cc3)c2)CC1,Toxic,Toxic,–,–
150,–,O=C(Nc1cc[nH]n1)N1CCN(Cc2cccc(Oc3ccc(Cl)cc3)c2)CC1,Non-toxic,Non-toxic,Non-toxic,Non-toxic
53,–,O=C(Nc1cnc2cccnn12)N1CCN(Cc2cccc(Oc3ccc(Cl)cc3)c2)CC1,Non-toxic,Non-toxic,Non-toxic,Non-toxic
8.1,–,O=C(Nc1noc2ccccc12)N1CCN(Cc2cccc(Oc3ccc(Cl)cc3)c2)CC1,Non-toxic,Non-toxic,Non-toxic,Non-toxic
300,6,O=C(Nc1ccccc1)N1CCN(Cc2cccc(Oc3ccc(Cl)cc3)c2)CC1,Non-toxic,Non-toxic,Non-toxic,Non-toxic
3500,–,O=C(Nc1cccn2ccnc12)N1CCN(Cc2cccc(Oc3ccc(Cl)cc3)c2)CC1,Non-toxic,Non-toxic,Non-toxic,Non-toxic
2400,–,O=C(Nc1ccn2ccnc2n1)N1CCN(Cc2cccc(Oc3ccc(Cl)cc3)c2)CC1,Non-toxic,Non-toxic,Non-toxic,Non-toxic
25,–,O=C(Nc1cccc2nsnc12)N1CCN(Cc2cccc(Oc3ccc(Cl)cc3)c2)CC1,Non-toxic,Non-toxic,Non-toxic,Non-toxic
470,–,O=C(Nc1cc2nccn2cn1)N1CCN(Cc2cccc(Oc3ccc(Cl)cc3)c2)CC1,Non-toxic,Non-toxic,Non-toxic,Non-toxic
46,–,O=C(Nc1nnn[nH]1)N1CCN(Cc2cccc(Oc3ccc(Cl)cc3)c2)CC1,Non-toxic,Non-toxic,Non-toxic,Non-toxic
24,–,O=C(Nc1ccnc2nccn12)N1CCN(Cc2cccc(Oc3ccc(Cl)cc3)c2)CC1,Non-toxic,Non-toxic,Non-toxic,Non-toxic
200,–,Cc1nc2cc(NC(=O)N3CCN(Cc4cccc(Oc5ccc(Cl)cc5)c4)CC3)ccc2o1,Toxic,Toxic,–,–
150,–,O=C(Nc1cnccn1)N1CCN(Cc2cccc(Oc3ccc(Cl)cc3)c2)CC1,Non-toxic,Non-toxic,Non-toxic,Non-toxic
–,–,O=C(Nc1ccon1)N1CCN(Cc2cccc(Oc3ccc(Cl)cc3)c2)CC1,Non-toxic,Non-toxic,Non-toxic,Non-toxic
8.3,–,O=C(Nc1cncc2ccccc12)N1CCN(Cc2cccc(Oc3ccc(Cl)cc3)c2)CC1,Toxic,Toxic,–,–
22,–,O=C(Nc1noc2cccnc12)N1CCN(Cc2cccc(Oc3ccc(Cl)cc3)c2)CC1,Non-toxic,Non-toxic,Non-toxic,Non-toxic
93,–,O=C(Nc1cccnn1)N1CCN(Cc2cccc(Oc3ccc(Cl)cc3)c2)CC1,Non-toxic,Non-toxic,Non-toxic,Non-toxic
1100,–,O=C(Nc1cnc2cc[nH]c2c1)N1CCN(Cc2cccc(Oc3ccc(Cl)cc3)c2)CC1,Toxic,Toxic,–,–
120,–,O=C(Nc1cccc2nonc12)N1CCN(Cc2cccc(Oc3ccc(Cl)cc3)c2)CC1,Toxic,Toxic,–,–
14,–,O=C(Nc1noc2ncccc12)N1CCN(Cc2cccc(Oc3ccc(Cl)cc3)c2)CC1,Non-toxic,Non-toxic,Non-toxic,Non-toxic
2200,–,O=C(Nc1noc2ccncc12)N1CCN(Cc2cccc(Oc3ccc(Cl)cc3)c2)CC1,Non-toxic,Non-toxic,Non-toxic,Non-toxic
20,–,O=C(Nc1nocc1Cl)N1CCN(Cc2cccc(Oc3ccc(Cl)cc3)c2)CC1,Toxic,Toxic,Toxic,Toxic
> 10000,> 10000,O=C(Nc1cn2ccccc2n1)N1CCN(Cc2cccc(Oc3ccc(Cl)cc3)c2)CC1,Non-toxic,Non-toxic,Non-toxic,Non-toxic
5.7,–,O=C(Nc1cccc2nccn12)N1CCN(Cc2cccc(Oc3ccc(Cl)cc3)c2)CC1,Non-toxic,Non-toxic,Non-toxic,Non-toxic
120,–,O=C(Nc1cnc2ccccn12)N1CCN(Cc2cccc(Oc3ccc(Cl)cc3)c2)CC1,Non-toxic,Non-toxic,Non-toxic,Non-toxic
2600,–,O=C(Nc1ccn2ccnc2c1)N1CCN(Cc2cccc(Oc3ccc(Cl)cc3)c2)CC1,Toxic,Toxic,Toxic,Toxic
33,1.4,O=C(Nc1cccnc1)N1CCN(Cc2cccc(Oc3ccc(Cl)cc3)c2)CC1,Non-toxic,Non-toxic,Non-toxic,Non-toxic
21,–,O=C(Nc1cnc2[nH]ccc2c1)N1CCN(Cc2cccc(Oc3ccc(Cl)cc3)c2)CC1,Toxic,Toxic,–,–
0.7,–,O=C(Nc1noc2cnccc12)N1CCN(Cc2cccc(Oc3ccc(Cl)cc3)c2)CC1,Non-toxic,Non-toxic,Non-toxic,Non-toxic
3600,–,O=C(Nc1ccc2nccn2c1)N1CCN(Cc2cccc(Oc3ccc(Cl)cc3)c2)CC1,Non-toxic,Non-toxic,Non-toxic,Non-toxic

# Source: ChEMBL document CHEMBL2202994, “Heteroaryl urea inhibitors of fatty acid amide hydrolase: structure-mutagenicity relationships for arylamine metabolites” (Bioorg Med Chem Lett, 2012)
